Data reported in ChEMBL document CHEMBL1138505, “Engineered apoptosis-inducing peptides with enhanced mitochondrial localization and potency” (J Med Chem, 2009).
Active and inactive are the calls of the source. No cut-off for these calls is given here.

How the values were obtained:
[1] = Cytotoxicity against human KS1767 cells assessed as dehydrogenase activity after 48 hrs by […]; assay type: functional; settings: KS1767, 48 h, read-out: LC50 (the source's name)
Method in brief: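 KS1767 cells were kept in DMEM with 10% FBS. Integrin-homing (CNGRC) peptide conjugates were incubated over a concentration range for 48 h in OPTI-MEM with 2% FBS. Death was read by Sytox Red viability staining and CCK-8 dehydrogenase activity, and LC50 was determined.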

MDA-MB-231 [2] = assay: Cytotoxicity against human MDA-MB-231 cells assessed as dehydrogenase activity after 48 hrs by […]; assay type: functional; settings: MDA-MB-231, 48 h, read-out: LC50 (the source's name)
MDA-MB-231 [3] = assay: Specificity index, ratio of LC50 for human MDA-MB-231 cells to LC50 for human KS1767 cells; assay type: functional
HeLa [4] = assay: Cytotoxicity against human HeLa cells assessed as dehydrogenase activity after 24 hrs by […]; assay type: functional; settings: read-out: LC50 (the source's name)
Method in brief: (§1)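 Cells grown in MEM with 10% FBS at 37 °C, 5% CO2 (MCF7 also given 0.01 mg/mL insulin). Unlabeled peptides were applied over a concentration range for 24 h in OPTI-MEM with 2% FBS. Cell death was scored by Sytox Red staining for loss of plasma membrane integrity and by CCK-8 dehydrogenase activity, and LC50 was determined.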

[5] = Toxicity in human RBC assessed as hemolytic activity after 2 hrs; assay type: cell-based, Erythrocyte; settings: red blood cells
Method in brief: (§2)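 In the red blood cell lysis assay, percent lysis was normalised to melittin ([…]) as 100% lysis and PBS as 0%. HC50 is the concentration giving 50% hemolysis. The minimal hemolytic concentration is the peptide level giving 10% hemolysis.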

[6] = Toxicity in human RBC assessed as minimum drug level required for 10% hemolysis after 2 hrs; assay type: cell-based; settings: erythrocyte; method in brief: as §2
[7] = Toxicity in mouse liver mitochondria assessed as minimum drug level required for mitochondrial disruption; settings: in vitro
[8] = Octanol-water partition coefficient, log P at pH 7.4; assay type: physicochemical
Method in brief: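 Thiazole orange-labelled peptides were partitioned between 1-octanol and 10 mM Tris, pH 7.4. LogP is the mean with sd of three trials.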

FaDu = assay: Cytotoxicity against human FADU cells assessed as dehydrogenase activity after 24 hrs by […]; assay type: functional; settings: read-out: LC50 (the source's name); method in brief: as §1
MCF7 = assay: Cytotoxicity against human MCF7 cells assessed as dehydrogenase activity after 24 hrs by […]; assay type: functional; settings: MCF7, 24 h, read-out: LC50 (the source's name); method in brief: as §1
[9] = Cytotoxicity against human MRC5 cells assessed as dehydrogenase activity after 24 hrs by […]; assay type: cell-based; settings: read-out: LC50; method in brief: as §1
DU-145 = assay: Cytotoxicity against human DU145 cells assessed as dehydrogenase activity after 24 hrs by […]; assay type: functional; settings: DU-145, 24 h, read-out: LC50 (the source's name); method in brief: as §1
HeLa [10] = assay: Cytotoxicity against human HeLa cells assessed as swelling and disruption of mitochondria at LC50 of 2.5 uM after 30 mins by fluorescence imaging using DAPI nuclear staining; assay type: functional, cell-based
HeLa [11] = assay: Cytotoxicity against human HeLa cells assessed as swelling and disruption of mitochondria at LC50 of 2.5 uM after 30 mins by transmission electron microscopy; assay type: functional, cell-based
HeLa [12] = assay: Cytotoxicity against human HeLa cells assessed as swelling and disruption of mitochondria at LC50 of 2.5 uM after 30 mins by calcein-AM release and quenching assay; assay type: functional, cell-based
HeLa [13] = assay: Cytotoxicity against human HeLa cells assessed as loss of plasma membrane integrity at LC50 of 2.5 uM by sytox red staining-based flow cytometry; assay type: functional, cell-based
HeLa [14] = assay: Induction of apoptosis in human HeLa cells assessed as increase in DNA fragmentation at 2.5 uM by TUNEL assay; assay type: functional, cell-based; settings: TDE = time-dependent effect
Method in brief: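 HeLa cells were treated with 2.5 µM peptide and sampled over time. DNA fragmentation in fixed, washed cells was detected by TUNEL using the APO-BrdU kit per the manufacturer.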

HeLa [15] = assay: Induction of apoptosis in human HeLa cells assessed as caspase 3 activation at 2.5 uM; assay type: functional, cell-based
Method in brief: (§3)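 After peptide treatment, HeLa cells were trypsinized, pelleted and washed. They were then stained either with FITC anti-activated caspase 3 or with anti-activated caspase 9 plus an anti-goat AlexaFluor 555 secondary. Cells were washed again and read by flow cytometry. Staurosporine-treated cells served as the positive control.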

HeLa [16] = assay: Induction of apoptosis in human HeLa cells assessed as caspase 9 activation at 2.5 uM; assay type: functional, cell-based; method in brief: as §3
HeLa [17] = assay: Cytotoxicity against human HeLa cells assessed as loss of mitochondrial membrane integrity at LC50 of 2.5 uM by flow cytometry

Row | SMILES | CC50 (HeLa [4]) | HC50 at 2 h [5] | Activity [6] | Activity [7] | logD [8] | CC50 (FaDu) | CC50 (MCF7) | CC50 at 24 h [9] | CC50 (DU-145) | other results
1 | C[C@@H](NC(=O)[C@@H](CC1CCCCC1)NC(=O)[C@@H](CCCCN)NC(=O)[C@H](CS)NC(=O)[C@H](CCCNC(=N)N)NC(=O)CNC(=O)[C@H](CC(N)=O)NC(=O)[C@@H](N)CS)C(=O)N[C@H](CCCCN)C(=O)N[C@H](CC1CCCCC1)C(=O)N[C@H](C)C(=O)N[C@H](CCCCN)C(=O)N[C@H](CCCCN)C(=O)N[C@H](CC1CCCCC1)C(=O)N[C@H](C)C(=O)N[C@H](CCCCN)C(=O)N[C@H](CC1CCCCC1)C(=O)N[C@H](C)C(=O)N[C@H](CCCCN)C(=O)O | – | – | – | – | – | – | – | – | – | CC50 [1]: 7 µM; CC50 (MDA-MB-231 [2]): 17 µM; Ratio (MDA-MB-231 [3]): 2.7
2 | CC(NC(=O)C(CC1CCCCC1)NC(=O)C(N)CCCCN)C(=O)NC(CCCCN)C(=O)NC(CC1CCCCC1)C(=O)NC(C)C(=O)NC(CCCCN)C(=O)NC(CCCCN)C(=O)NC(CC1CCCCC1)C(=O)NC(C)C(=O)NC(CCCCN)C(=O)NC(CC1CCCCC1)C(=O)NC(C)C(=O)NC(CCCCN)C(=O)O (racemic) | 6.5 µM | > 100 µM | > 100 µM | 6.3 µM | – | – | – | – | – | –
3 | CC(C)CC(NC(=O)C(N)CCCCN)C(=O)NC(C)C(=O)NC(CCCCN)C(=O)NC(CC(C)C)C(=O)NC(C)C(=O)NC(CCCCN)C(=O)NC(CCCCN)C(=O)NC(CC(C)C)C(=O)NC(C)C(=O)NC(CCCCN)C(=O)NC(CC(C)C)C(=O)NC(C)C(=O)NC(CCCCN)C(=O)O (racemic) | 160 µM | > 100 µM | > 100 µM | 200 µM | – | – | – | – | – | –
4 | C[C@@H](NC(=O)[C@@H](CC1CCCCC1)NC(=O)[C@H](N)CCCCN)C(=O)N[C@H](CCCCN)C(=O)N[C@H](CC1CCCCC1)C(=O)N[C@H](C)C(=O)N[C@H](CCCCN)C(=O)N[C@H](CCCCN)C(=O)N[C@H](CC1CCCCC1)C(=O)N[C@H](C)C(=O)N[C@H](CCCCN)C(=O)N[C@H](CC1CCCCC1)C(=O)N[C@H](C)C(=O)N[C@H](CCCCN)C(=O)O | 2.3 µM | > 42 µM | 9 µM | 1.3 µM | -1.73 | 3.3 µM | 2 µM | 5.8 µM | 2 µM | Activity (HeLa [10]): Active; Activity (HeLa [11]): Active; Activity (HeLa [12]): Active; Activity (HeLa [13]): Active; Activity (HeLa [14]): tde; Activity (HeLa [15]): Active; Activity (HeLa [16]): Active; Activity (HeLa [17]): Active
5 | CC(C)C[C@@H](NC(=O)[C@@H](CCCCN)NC(=O)[C@H](CS)NC(=O)[C@H](CCCNC(=N)N)NC(=O)CNC(=O)[C@H](CC(N)=O)NC(=O)[C@@H](N)CS)C(=O)N[C@H](C)C(=O)N[C@H](CCCCN)C(=O)N[C@H](CC(C)C)C(=O)N[C@H](C)C(=O)N[C@H](CCCCN)C(=O)N[C@H](CCCCN)C(=O)N[C@H](CC(C)C)C(=O)N[C@H](C)C(=O)N[C@H](CCCCN)C(=O)N[C@H](CC(C)C)C(=O)N[C@H](C)C(=O)N[C@H](CCCCN)C(=O)O | – | – | – | – | – | – | – | – | – | CC50 [1]: 63 µM; CC50 (MDA-MB-231 [2]): 144 µM; Ratio (MDA-MB-231 [3]): 2.3
6 | CC(C)C[C@@H](NC(=O)[C@H](N)CCCCN)C(=O)N[C@H](C)C(=O)N[C@H](CCCCN)C(=O)N[C@H](CC(C)C)C(=O)N[C@H](C)C(=O)N[C@H](CCCCN)C(=O)N[C@H](CCCCN)C(=O)N[C@H](CC(C)C)C(=O)N[C@H](C)C(=O)N[C@H](CCCCN)C(=O)N[C@H](CC(C)C)C(=O)N[C@H](C)C(=O)N[C@H](CCCCN)C(=O)O | 350 µM | > 100 µM | > 100 µM | 200 µM | -2.3 | > 200 µM | > 300 µM | > 200 µM | > 300 µM | –
7 | CCCCCC[C@@H](NC(=O)[C@H](N)CCCCN)C(=O)N[C@H](C)C(=O)N[C@H](CCCCN)C(=O)N[C@H](CCCCCC)C(=O)N[C@H](C)C(=O)N[C@H](CCCCN)C(=O)N[C@H](CCCCN)C(=O)N[C@H](CCCCCC)C(=O)N[C@H](C)C(=O)N[C@H](CCCCN)C(=O)N[C@H](CCCCCC)C(=O)N[C@H](C)C(=O)N[C@H](CCCCN)C(=O)O | 2.5 µM | 31 µM | 8 µM | 2.5 µM | – | 2.8 µM | 2.2 µM | 2.8 µM | 2 µM | –
8 | CCCCCCC(NC(=O)C(N)CCCCN)C(=O)NC(C)C(=O)NC(CCCCN)C(=O)NC(CCCCCC)C(=O)NC(C)C(=O)NC(CCCCN)C(=O)NC(CCCCN)C(=O)NC(CCCCCC)C(=O)NC(C)C(=O)NC(CCCCN)C(=O)NC(CCCCCC)C(=O)NC(C)C(=O)NC(CCCCN)C(=O)O (racemic) | 3.7 µM | > 100 µM | > 100 µM | 3.1 µM | – | – | – | – | – | –
9 | C[C@@H](NC(=O)[C@@H](Cc1ccccc1)NC(=O)[C@H](N)CCCCN)C(=O)N[C@H](CCCCN)C(=O)N[C@H](Cc1ccccc1)C(=O)N[C@H](C)C(=O)N[C@H](CCCCN)C(=O)N[C@H](CCCCN)C(=O)N[C@H](Cc1ccccc1)C(=O)N[C@H](C)C(=O)N[C@H](CCCCN)C(=O)N[C@H](Cc1ccccc1)C(=O)N[C@H](C)C(=O)N[C@H](CCCCN)C(=O)O | – | – | – | – | -2.52 | – | – | – | – | –
